Measurements from ChEMBL document CHEMBL5543129, “Peptide Inhibitor Targeting the Extraterminal Domain in BRD4 Potently Suppresses Breast Cancer Both In Vitro and In Vivo” (J Med Chem, 2024).
Square brackets hold non-standard residues; d marks the D form. Peptide text beside a SMILES is read from it. Hyp = O=C(O)[C@@H]1C[C@@H](O)CN1; Ahx = NCCCCCC(=O)O

Assays:
MCF7 = assay: Cytotoxicity against human MCF7 cells incubated for 1 week by CellTiter 96 Aqueous One Solution based assay; assay type: functional, cell-based; settings: MCF7, 168 h
Outline: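 Cells (2 × 10^3/well, DMEM + 10% FBS, 37 °C, 5% CO2) treated with a concentration gradient of peptide for 1 week. MTS reagent added for 1 h, absorbance read at 490 nm, EC50 derived.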

MDA-MB-231 = assay: Cytotoxicity against human MDA-MB-231 cells incubated for 1 week by CellTiter 96 Aqueous One Solution based assay; assay type: functional, cell-based; settings: MDA-MB-231, 168 h
Outline: (§1)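 Cells grown in RPMI-1640 (T47D, BT549) or DMEM (MDA-MB-231) with 10% FBS, 37 °C, 5% CO2. Seeded 2 × 10^3/well, exposed to a gradient concentration of peptide for 1 week. MTS-type reagent added 20 μL per 100 μL medium, 1 h at 37 °C, absorbance read at 490 nm. EC50 derived from the concentration–response curve.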

T47D = assay: Cytotoxicity against human T47D cells incubated for 1 week by CellTiter 96 Aqueous One Solution based assay; assay type: functional, cell-based; settings: 168 h; outline: as §1
[1] = target: T1, von Hippel-Lindau disease tumor suppressor/Bromodomain-containing protein 4 (Homo sapiens) (UniProt O60885+P40337); assay: PROTAC activity at VHL/BDR4 ET domain in human MCF7 cells assessed as degradation by measuring fold change in remaining BRD4 level at 2.5 uM incubated for 24 hrs by immunoblotting analysis (reference value: […]); assay type: cell-based
[2] = target: T1, von Hippel-Lindau disease tumor suppressor/Bromodomain-containing protein 4 (Homo sapiens); assay: PROTAC activity at VHL/BDR4 ET domain in human MCF7 cells assessed as degradation by measuring fold change in remaining BRD4 level at 5 uM incubated for 24 hrs by immunoblotting analysis (reference value: […]); assay type: cell-based
[3] = target: T2, von Hippel-Lindau disease tumor suppressor/Bifunctional arginine demethylase and lysyl-hydroxylase JMJD6 (Homo sapiens) (UniProt P40337+Q6NYC1); assay: Protac activity at VHL/JMJD6 in human MCF7 cells assessed as degradation by measuring fold change in remaining JMJD6 level at 2.5 uM incubated for 24 hrs by immunoblotting analysis (reference value: […]); assay type: cell-based
[4] = target: T2, von Hippel-Lindau disease tumor suppressor/Bifunctional arginine demethylase and lysyl-hydroxylase JMJD6 (Homo sapiens); assay: Protac activity at VHL/JMJD6 in human MCF7 cells assessed as degradation by measuring fold change in remaining JMJD6 level at 10 uM incubated for 6 hrs by immunoblotting analysis (reference value: […]); assay type: cell-based
[5] = target: T1, von Hippel-Lindau disease tumor suppressor/Bromodomain-containing protein 4 (Homo sapiens); assay: PROTAC activity at VHL/BDR4 ET domain in human MCF7 cells assessed as degradation by measuring fold change in remaining BRD4 level at 10 uM incubated for 24 hrs in presence of TAT-PiET by immunoblotting analysis relative to TAT/TAT-PROTAC; assay type: cell-based
Outline: (§2)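 MCF7 cells are treated with PROTAC peptide (dose series, or 10 μM over a time course, or 10 μM with or without MG132 10 μM) for up to 24 h. Comparators are TAT, TAT-PiET, or TAT-PROTAC at 10 μM. BRD4 is measured by immunoblot, normalised to β-actin; three repeats.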

[6] = target: T2, von Hippel-Lindau disease tumor suppressor/Bifunctional arginine demethylase and lysyl-hydroxylase JMJD6 (Homo sapiens); assay: PROTAC activity at VHL/JMJD6 in human MCF7 cells assessed as degradation by measuring fold change in remaining JMJD6 level at 10 uM incubated for 24 hrs in presence of TAT-PiET by immunoblotting analysis relative to TAT/TAT-PROTAC; assay type: cell-based
Outline: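 MCF7 cells were left untreated or given TAT, TAT-PROTAC, TAT-PiET or the PROTAC peptide (each 10 μM) for 24 h. Lysates were immunoblotted with β-actin for loading. Three repeats, quantified in the Supporting Table.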

[7] = target: T1, von Hippel-Lindau disease tumor suppressor/Bromodomain-containing protein 4 (Homo sapiens); assay: PROTAC activity at VHL/BDR4 ET domain in human MCF7 cells assessed as degradation by measuring fold change in remaining BRD4 level at 10 uM incubated for 24 hrs in presence of TAT by immunoblotting analysis relative to TAT/TAT-PROTAC; assay type: cell-based; outline: as §2
[8] = target: T1, von Hippel-Lindau disease tumor suppressor/Bromodomain-containing protein 4 (Homo sapiens); assay: PROTAC activity at VHL/His-tagged BDR4 ET domain (601 to 683 residues) (unknown origin) transfected in MCF7 cells assessed as degradation by measuring fold change in remaining BRD4 level at 5 uM incubated for 24 hrs by immunoblotting analysis (reference value: […]); assay type: cell-based
[9] = target: T1, von Hippel-Lindau disease tumor suppressor/Bromodomain-containing protein 4 (Homo sapiens); assay: PROTAC activity at VHL/His-tagged BDR4 ET domain (601 to 683 residues) (unknown origin) transfected in MCF7 cells assessed as degradation by measuring fold change in remaining BRD4 level at 20 uM incubated for 24 hrs by immunoblotting analysis (reference value: […]); assay type: cell-based
[10] = target: T1, von Hippel-Lindau disease tumor suppressor/Bromodomain-containing protein 4 (Homo sapiens); assay: PROTAC activity at VHL/His-tagged BDR4 ET domain (1 to 470 residues) (unknown origin) transfected in MCF7 cells assessed as degradation by measuring fold change in remaining BRD4 level at 5 uM incubated for 24 hrs by immunoblotting analysis (reference value: […]); assay type: cell-based
[11] = target: T1, von Hippel-Lindau disease tumor suppressor/Bromodomain-containing protein 4 (Homo sapiens); assay: PROTAC activity at VHL/His-tagged BDR4 ET domain (1 to 470 residues) (unknown origin) transfected in MCF7 cells assessed as degradation by measuring fold change in remaining BRD4 level at 10 uM incubated for 12 hrs by immunoblotting analysis (reference value: […]); assay type: cell-based
[12] = target: T1, von Hippel-Lindau disease tumor suppressor/Bromodomain-containing protein 4 (Homo sapiens); assay: PROTAC activity at VHL/His-tagged BDR4 ET domain (471 to 730 residues) (unknown origin) transfected in MCF7 cells assessed as degradation by measuring fold change in remaining BRD4 level at 10 uM incubated for 12 hrs by immunoblotting analysis (reference value: […]); assay type: cell-based
[13] = target: T1, von Hippel-Lindau disease tumor suppressor/Bromodomain-containing protein 4 (Homo sapiens); assay: PROTAC activity at VHL/His-tagged BDR4 […] (unknown origin) transfected in MCF7 cells assessed as degradation by measuring fold change in remaining BRD4 level at 5 uM incubated for 24 hrs by immunoblotting analysis (reference value: […]); assay type: cell-based
[14] = target: T1, von Hippel-Lindau disease tumor suppressor/Bromodomain-containing protein 4 (Homo sapiens); assay: PROTAC activity at VHL/His-tagged BDR4 […] (unknown origin) transfected in MCF7 cells assessed as degradation by measuring fold change in remaining BRD4 level at 10 uM incubated for 24 hrs by immunoblotting analysis (reference value: […]); assay type: cell-based
[15] = target: T1, von Hippel-Lindau disease tumor suppressor/Bromodomain-containing protein 4 (Homo sapiens); assay: PROTAC activity at VHL/His-tagged BDR4 […] (unknown origin) transfected in MCF7 cells assessed as degradation by measuring fold change in remaining BRD4 level at 20 uM incubated for 24 hrs by immunoblotting analysis (reference value: […]); assay type: cell-based
[16] = target: T1, von Hippel-Lindau disease tumor suppressor/Bromodomain-containing protein 4 (Homo sapiens); assay: PROTAC activity at VHL/His-tagged BDR4 ET domain (1047 to 1362 residues) (unknown origin) transfected in MCF7 cells assessed as degradation by measuring fold change in remaining BRD4 level at 10 uM incubated for 24 hrs by immunoblotting analysis (reference value: […]); assay type: cell-based
[17] = target: T1, von Hippel-Lindau disease tumor suppressor/Bromodomain-containing protein 4 (Homo sapiens); assay: PROTAC activity at VHL/His-tagged BDR4 ET domain (1047 to 1362 residues) (unknown origin) transfected in MCF7 cells assessed as degradation by measuring fold change in remaining BRD4 level at 10 uM incubated for 12 hrs by immunoblotting analysis (reference value: […]); assay type: cell-based

## H-YGRKKRRQRRRRNQKFKCGE-OH
MCF7
  EC50: 8.13 µM
MDA-MB-231
  EC50: 4.68 µM
T47D
  EC50: 13.3 µM

## CC[C@H](C)[C@H](NC(=O)[C@H](Cc1ccc(O)cc1)NC(=O)[C@@H]1C[C@@H](O)CN1C(=O)[C@H](C)NC(=O)[C@@H](NC(=O)CCCCCNC(=O)[C@H](CCC(=O)O)NC(=O)CNC(=O)[C@H](CS)NC(=O)[C@H](CCCCN)NC(=O)[C@H](Cc1ccccc1)NC(=O)[C@H](CCCCN)NC(=O)[C@H](CCC(N)=O)NC(=O)[C@H](CC(N)=O)NC(=O)[C@H](CCCNC(=N)N)NC(=O)[C@H](CCCNC(=N)N)NC(=O)[C@H](CCCNC(=N)N)NC(=O)[C@H](CCCNC(=N)N)NC(=O)[C@H](CCC(N)=O)NC(=O)[C@H](CCCNC(=N)N)NC(=O)[C@H](CCCNC(=N)N)NC(=O)[C@H](CCCCN)NC(=O)[C@H](CCCCN)NC(=O)[C@H](CCCNC(=N)N)NC(=O)CNC(=O)[C@@H](N)Cc1ccc(O)cc1)[C@@H](C)CC)C(=O)O (H-YGRKKRRQRRRRNQKFKCGE[Ahx]IA[Hyp]YI-OH)
[1]
  fold change (FC): 0.92
[2]
  fold change (FC): 0.35
[3]
  fold change (FC): 0.91
[4]
  fold change (FC): 0.89
[5]
  fold change (FC): 0.84
[6]
  fold change (FC): 0.84
[7]
  fold change (FC): 0.63
[8]
  fold change (FC): 0.72
[9]
  fold change (FC): 0.37
[10]
  fold change (FC): 1.09
[11]
  fold change (FC): 1.11
[12]
  fold change (FC): 0.9
[13]
  fold change (FC): 1.01
[14]
  fold change (FC): 0.91
[15]
  fold change (FC): 1.4
[16]
  fold change (FC): 1
[17]
  fold change (FC): 1.11
